Active and inactive are the calls of the source. No cut-off for these calls is given here.
Legend:
[1] = tested on: NCI-H1417; test: Cytotoxicity against human NCI-H1417 cells assessed as growth inhibition after 4 days by WST assay; type: functional, cell-based; settings: NCI-H1417, 96 h
Procedure, shortened: (§1)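 Human small-cell lung cancer line from ATCC, kept in RPMI-1640 with 10% FBS. Cells were exposed to serial compound concentrations for 4 days. WST-8 dye was then added for a further 1–2 h and absorbance read at 450 nm. IC50 was derived from absorbance of treated versus untreated cells. At least three independent experiments per cell line; standard deviation reported.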

[2] = tested on: NCI-H187; test: Cytotoxicity against human NCI-H187 cells assessed as growth inhibition after 4 days by WST assay; type: functional, cell-based; settings: NCI-H187, 96 h; procedure, shortened: as §1
[3] = tested on: NCI-H146; test: Antitumor activity against human NCI-H146 cells xenografted in SCID mouse assessed as tumor regression at 15 mg/kg, iv administered 5 days per week for 2 weeks; type: functional, organism-based; parameters: dose 15 mg/kg
Procedure, shortened: (§2)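 H146 cells (5×10^6, with Matrigel) implanted subcutaneously on the dorsal side of SCID mice, one tumor per mouse. Mice with tumors of 100–150 mm³ were randomized into groups of 8, mean volume 126 mm³. Vehicle or compound given intravenously at 15 mg/kg, daily, 5 days/week for 2 weeks. Tumor volume was followed over time.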

[4] = tested on: Mus musculus; test: Toxicity in SCID mouse xenografted with human NCI-H146 cells assessed as weight loss at 15 mg/kg, iv administered 5 days per week for 2 weeks; type: organism-based; parameters: dose 15 mg/kg, route intravenous; settings: in vivo
Procedure, shortened: (§3)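 SCID mice carried subcutaneous H146 xenografts, 8 per group, starting mean tumor volume 126 mm³. Dosing was intravenous at 15 mg/kg, daily, 5 days/week for 2 weeks. Body weight and other signs of toxicity were monitored during and after treatment.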

[5] = tested on: Mus musculus; test: Toxicity in SCID mouse xenografted with human NCI-H146 cells 15 mg/kg, iv administered 5 days per week for 2 weeks; type: organism-based; parameters: dose 15 mg/kg, route intravenous; settings: in vivo; procedure, shortened: as §3
[6] = tested on: Mus musculus; test: Toxicity in SCID mouse 15 mg/kg, iv administered 5 days per week for 2 weeks; type: organism-based; parameters: dose 15 mg/kg, route intravenous; settings: in vivo
Procedure, shortened: (§4)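 Tolerability run in non-tumor-bearing SCID mice. Compound given intravenously at 15 or 25 mg/kg, daily, 5 days a week for 2 weeks. Weight loss and other signs of toxicity were followed during and after treatment, and the maximum tolerated dose was set from weight loss.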

[7] = Antitumor activity against human NCI-H146 cells xenografted in SCID mouse assessed as tumor volume at 15 mg/kg, iv administered 5 days per week for 2 weeks measured on day 117 (reference value: 130 mm'3); type: functional; procedure, shortened: as §2
[8] = tested on: NCI-H146; test: Antitumor activity against human NCI-H146 cells xenografted in SCID mouse assessed as tumor regression at 15 mg/kg, iv administered 5 days per week for 2 weeks measured on day 62; type: functional, organism-based; parameters: dose 15 mg/kg; procedure, shortened: as §2
[9] = Toxicity in iv dosed SCID mouse assessed as weight loss administered 5 days per week for 2 weeks; type: organism-based; settings: in vivo
Procedure, shortened: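 Maximum tolerated dose study in SCID mice. Compound was given intravenously at 15 or 25 mg/kg, daily, 5 days a week for 2 weeks. Body weight loss and other signs of toxicity were monitored during and after treatment.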

[10] = tested on: Mus musculus; test: Toxicity in SCID mouse assessed as weight loss at 25 mg/kg, iv administered 5 days per week for 2 weeks relative to control; type: organism-based; parameters: dose 25 mg/kg, route intravenous; settings: in vivo; procedure, shortened: as §4
[11] = tested on: Mus musculus; test: Toxicity in SCID mouse assessed as weight loss at 15 mg/kg, iv administered 5 days per week for 2 weeks relative to control; type: organism-based; parameters: dose 15 mg/kg, route intravenous; settings: in vivo; procedure, shortened: as §4
[12] = biological target: Induced myeloid leukemia cell differentiation protein Mcl-1 (Homo sapiens, UniProt Q07820); test: Binding affinity to MCL1 (unknown origin) after 2 hrs by fluorescence polarization assay
Induced myeloid leukemia cell differentiation protein Mcl-1, sequence (Q07820 whole entry): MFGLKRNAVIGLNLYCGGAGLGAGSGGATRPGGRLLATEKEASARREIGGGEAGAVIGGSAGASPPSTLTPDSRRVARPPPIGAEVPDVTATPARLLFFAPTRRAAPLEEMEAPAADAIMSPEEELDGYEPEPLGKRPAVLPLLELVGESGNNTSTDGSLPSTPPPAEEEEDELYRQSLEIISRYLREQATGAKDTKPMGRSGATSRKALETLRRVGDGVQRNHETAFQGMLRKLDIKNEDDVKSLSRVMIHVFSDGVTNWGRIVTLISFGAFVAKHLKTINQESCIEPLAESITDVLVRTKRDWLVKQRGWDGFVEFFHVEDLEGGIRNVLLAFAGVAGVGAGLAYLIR
Procedure, shortened: (§5)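 Competitive FP binding assay. Preformed protein/fluorescent probe complexes were used at 1.5/1 nM for Bcl-2, 10/2 nM for Bcl-xL and 20/2 nM for Mcl-1. These were mixed with serially diluted inhibitor and shaken gently for 2 h at room temperature before millipolarization was read. IC50 came from nonlinear regression, and Ki was calculated from IC50.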

[13] = Cytotoxicity against human NCI-H146 cells assessed as growth inhibition after 4 days by WST assay; type: functional, cell-based; settings: NCI-H146, 96 h
[14] = biological target: Bcl-2-like protein 1 (Homo sapiens, UniProt Q07817); test: Binding affinity to BCL-XL (unknown origin) after 2 hrs by fluorescence polarization assay; procedure, shortened: as §5
Bcl-2-like protein 1, sequence (Q07817 whole entry): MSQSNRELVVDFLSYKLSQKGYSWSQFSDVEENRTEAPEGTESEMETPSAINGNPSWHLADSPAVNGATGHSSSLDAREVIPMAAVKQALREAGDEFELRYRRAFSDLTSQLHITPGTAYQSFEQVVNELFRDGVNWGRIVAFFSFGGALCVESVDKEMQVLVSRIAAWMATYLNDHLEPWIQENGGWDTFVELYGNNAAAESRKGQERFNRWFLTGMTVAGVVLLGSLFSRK

[15] = biological target: Apoptosis regulator Bcl-2 (Homo sapiens, UniProt P10415); test: Binding affinity to BCL2 (unknown origin) after 2 hrs by fluorescence polarization assay; procedure, shortened: as §5
Apoptosis regulator Bcl-2, sequence (P10415 whole entry): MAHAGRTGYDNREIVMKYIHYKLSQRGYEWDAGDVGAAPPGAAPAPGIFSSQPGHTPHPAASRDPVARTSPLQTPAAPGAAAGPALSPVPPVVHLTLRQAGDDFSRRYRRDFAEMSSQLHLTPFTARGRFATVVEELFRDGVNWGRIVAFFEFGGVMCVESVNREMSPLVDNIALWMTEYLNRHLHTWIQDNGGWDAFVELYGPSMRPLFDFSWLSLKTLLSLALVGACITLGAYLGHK

[16] = tested on: NCI-H146; test: Induction of apoptosis in human NCI-H146 cells xenografted in SCID mouse assessed as increase in PARP cleavage at 15 mg/kg, iv after 3 to 6 hrs by Western blotting analysis; type: functional, organism-based; parameters: dose 15 mg/kg
Procedure, shortened: (§6)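 SCID mice bearing subcutaneous H146 xenografts of about 100 mm³ got a single intravenous dose of 15 mg/kg or vehicle. Tumors were harvested at 3, 6 or 24 h. Western blot then measured total and cleaved PARP and caspase-3.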

[17] = tested on: NCI-H146; test: Induction of apoptosis in human NCI-H146 cells xenografted in SCID mouse assessed as increase in caspase-3 cleavage at 15 mg/kg, iv after 3 to 6 hrs by Western blotting analysis; type: functional, organism-based; parameters: dose 15 mg/kg; procedure, shortened: as §6
[18] = tested on: NCI-H1963; test: Cytotoxicity against human NCI-H1963 cells assessed as growth inhibition after 4 days by WST assay; type: functional, cell-based; settings: NCI-H1963, 96 h; procedure, shortened: as §1

Structure (SMILES): Cc1c(C(=O)NS(C)(=O)=O)c(-c2cccc(N3CCN(c4ccc(NS(=O)(=O)c5ccc(N[C@H](CCN(C)C)CSc6ccccc6)c([N+](=O)[O-])c5)cc4)CC3)c2)c(-c2ccc(Cl)cc2)n1C(C)C
- IC50 [1]: 2.3 nM
- IC50 [2]: 1.4 nM
- Activity [3]: Active
- Activity [4]: Non-toxic
- Activity [5]: Non-toxic
- Activity [6]: Non-toxic
- Activity [7]: 47 mm3
- Activity [8]: Active
- MTD at 2 weeks [9]: 15 mg/kg
- Activity [10]: 10%
- Activity [11]: < 5%
- IC50 [12]: > 2000 nM
- IC50 [13]: 1.3 nM
- IC50 [14]: 6.9 nM
- Ki [14]: < 1 nM
- IC50 [15]: 1.8 nM
- Ki [15]: < 1 nM
- Activity [16]: Active
- Activity [17]: Active
- IC50 [18]: 1 nM
